Compound activity: PubChem, several laboratories
A selection: hits, their analogues and other compounds. The true share with any hit is near 2.6%.
Rad51 HR inh = blocks human Rad51 in homologous recombination | Q06609 | hRad51 DNA strand exchange, fluorescence dequenching | inhibition, % at 10 µM | hit rate 0.085% among 200,000 | AID 1385;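 active = inhibition above 40% at the single screening dose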;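 note: 0% = DMSO control wells and 100% = blanks with heterologous ssDNA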
Target sequence (Q06609 whole entry, looked up): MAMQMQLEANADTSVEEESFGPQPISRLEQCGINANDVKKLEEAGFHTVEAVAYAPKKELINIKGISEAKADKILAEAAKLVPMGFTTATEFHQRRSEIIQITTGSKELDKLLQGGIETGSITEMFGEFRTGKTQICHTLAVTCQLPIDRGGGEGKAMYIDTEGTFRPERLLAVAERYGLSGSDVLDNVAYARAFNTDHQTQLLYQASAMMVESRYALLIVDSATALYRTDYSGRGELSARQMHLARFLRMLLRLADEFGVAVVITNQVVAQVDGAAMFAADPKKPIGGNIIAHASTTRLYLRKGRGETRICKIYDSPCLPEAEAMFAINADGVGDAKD
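Test system – preformed human Rad51 ssDNA filaments · Reagent – Donor/quencher-labelled 47-bp dsDNA substrate · Incubation – 37 °C 15-min filament assembly, 30-min compound preincubation, 15-min exchange · Signal – FRET fluorescence dequenching, excitation 485 nm, emission 520 nm · Read-out – percent inhibition from fluorescence, normalised to plate control and blank means · Benchmarks – plate control and blank wells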
KCC2 mod = modulators of human KCC2 chloride dependent transport. B-score of Tl+ flux slope (higher = more flux/activation; lower = inhibition) at 10 µM. hit rate 2.2% among 190,000. KCC2 cells, thallium flux FluoZin-2 fluorescence. AID 1456;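 active = thallium flux slope and its plate-corrected score both differing from the plate sample mean at a set confidence after two filtering rounds, in either direction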;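 note: slope of fluorescence scaled to starting intensity during 10 to 20 s after thallium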
CHT PAM = allosteric activators of human choline transporter CHT; hit rate 0.49% among 310,000; B-score at 10 µM; Q9GZV3; CHT-expressing cells, membrane potential dye, choline EC20; active compounds read high; LV-AA mutant CHT in HEK293 cells;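 active = initial fluorescence not abnormally high and integrated response B-score, plate-corrected, over 3 SD above library mean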
CHT block = inhibits the human high affinity choline transporter. hit rate 0.86% among 310,000. B-score at 10 µM. CHT-expressing cells, membrane potential dye, choline response; active compounds read low. Q9GZV3. AID 488975;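 active = B-score over 3 SD under the library average, and starting fluorescence ratio not unusually high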;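 note: choline stimulus applied at its EC90 after an EC20 pre-addition; B-score computed on integrated fluorescence ratio after choline addition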
CHT inh conf = human CHT inhibition, confirmatory screen. CHT-expressing cells, choline membrane potential dye; LV-to-AA substituted CHT, HEK293 cells. CHT activity remaining % of control (active compounds read low), % at 10 µM. hit rate 70% among 2,400. shares compounds with CHT block;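 active = choline transporter activity left, mean of duplicates at 10 µM, below buffer-only control mean minus 3 SD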;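 note: depolarization triggered by choline at its EC90 following an EC20 pre-addition; 0% = hemicholinium-3 full block and 100% = buffer-only control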
HEK293 MPD ctr = activity in parental HEK293 cells lacking CHT | shares compounds with CHT block | membrane potential dye, choline response; active = decrease or increase beyond buffer ±3SD | membrane potential ratio readout (active if shifted either direction beyond buffer ±3SD; no single direction) at 10 µM | hit rate 4% among 2,400;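 note: parental cells lack the transporter so any hit is non-specific; ratio is peak minus trough fluorescence over baseline after EC90 choline challenge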
The depositor's hits bear a star; i = inactive; . = not tested or not shown.

SMILES | Rad51 HR inh | KCC2 mod | CHT PAM | CHT block | CHT inh conf | HEK293 MPD ctr
Cc1cc(=O)[nH]c(SCC(=O)Nc2ccccc2C#N)c1C#N | 5 | -0.26 | i | i | . | .
O=C(c1cn(-c2ccccc2)nc1-c1ccc(Cl)cc1)N1CCOCC1 | 2 | 0.015 | i | -5.6* | 59%* | i
COc1ccccc1N1CCN(C(=O)CSc2ncccc2-c2nc3ccccc3[nH]2)CC1 | -4 | . | i | i | . | .
C=CCn1c(SCC(=O)c2ccc(OC)cc2)nnc1-c1ccc2c(c1)OCO2 | . | -0.35 | i | -15* | i | i
COc1ccc(S(=O)(=O)NCC2CCCN(C(=O)c3ccccc3)C2)cc1 (stereo unspecified) | 4 | 0.062 | i | i | . | .
Cc1ccc(-c2c(C#N)c(N)nc3c2CCCC3)s1 | -5 | -0.43 | i | i | . | .
CC(=O)c1ccc(N2CCN(C(=O)Cn3c(=S)[nH]c4ncccc4c3=O)CC2)cc1 | 12 | 1.6 | i | i | . | .
COc1ccc(C(=O)NC(=S)NNC(=O)c2cccc(C)c2)cc1 | . | . | i | -7.8* | i | i
Cc1nnc(SCc2ccc(F)cc2)n1NC/C=C/c1ccccc1 | 3 | -4.7* | i | -7.1* | i | i
Cc1cc(NC(=O)CCC(=O)N(Cc2ccccc2)C2(C(=O)NC3CCCCC3)CCCC2)no1 | -1 | . | i | -5.6* | i | i
Cc1noc(C)c1S(=O)(=O)Nc1ccccc1Oc1ccccc1 | -24 | -0.33 | i | -13* | i | i
Cc1ccccc1NS(=O)(=O)c1ccc(N2CCCC2=O)cc1 | -10 | -0.23 | i | -5* | i | i
CCN(CC)C(=S)SCC(=O)Nc1ccc(S(N)(=O)=O)cc1 | 3 | 1.2 | i | -5.6* | i | i
O=C(NCc1cccnc1)c1ccc(COc2ccccc2Cl)o1 | 0 | -2 | i | -5.4* | 58%* | i
N#Cc1c(N)nc(SCc2ccccn2)c(C#N)c1-c1cccs1 | -4 | -0.78 | i | -7.3* | 49%* | i
O=C(Nc1sc2c(c1C(=O)O)CCCC2)c1ccc(Cl)cc1 | . | . | i | -6.3* | 53%* | i
CCOC(=O)Cc1nc2cc(Cl)ccc2o1 | 1 | 0.49 | i | i | . | .
CC(Cc1ccccc1)NC(=O)/C=C/c1ccc([N+](=O)[O-])cc1 (stereo unspecified) | 6 | -3.1 | i | i | . | .
CCOc1ccc(CCNC(=O)CN2C(=O)NC(CCSC)C2=O)cc1OCC (stereo unspecified) | -2 | -0.33 | i | i | . | .
CCN1CCN(C(c2ccccc2)c2nnnn2Cc2ccc3c(c2)OCO3)CC1 (stereo unspecified) | . | 1.8 | i | i | . | .
CCCCc1ccc(N=N/C(C(=O)Nc2ccc(NC(C)=O)cc2OC)=C(/C)O)cc1 | . | . | i | i | . | .
c1ccc(CCCCN2C(Nc3ccccc3)=NC[C@@H]2Cc2ccccc2)cc1 | . | . | i | -7.5* | 32%* | i
Cc1c(N=NC2=C(O)CC(C)(C)CC2=O)cc2c(c1[N+](=O)[O-])C(C)(C)CC2(C)C | 16 | -0.43 | i | i | . | .
CCN(CC)CCCN(C(=O)c1ccc(OC)cc1)c1nc(-c2ccc(OC)cc2)cs1 | . | . | i | -5.4* | 44%* | i
Cc1ccc2c(COC(=O)c3c(C)noc3C)cc(=O)oc2c1 | -1 | . | i | -5.9* | i | i
SMILES | Rad51 HR inh | KCC2 mod | CHT PAM | CHT block | CHT inh conf | HEK293 MPD ctr
CC(C)CC(=O)Nc1nc(=S)ss1 | 6 | -0.022 | i | -6.8* | 40%* | i
O=C(CCC1CCCC1)NCCCNC(=O)CCC1CCCC1 | . | . | i | -6.5* | 38%* | i
CS(=O)(=O)c1ccc2nc(NC(=O)C3CCCO3)sc2c1 (stereo unspecified) | 7 | 0.48 | i | i | . | .
CCOC(=O)NC(=S)Nc1c(C)n(C)n(-c2ccccc2)c1=O | 27 | -0.67 | i | i | . | .
O=C(Nc1ccccc1)c1ccccc1OCc1ccc(S(=O)(=O)N2CCOCC2)cc1 | -4 | 2.2 | i | i | . | .
CCn1c(=O)c(C(=O)NNC(=O)c2ccccc2Cl)c(O)c2ccccc21 | . | . | i | i | . | .
O=C(Nc1ccccc1O)c1ccccc1O | -5 | -2.2 | i | -8.9* | 40%* | i
Cc1cc(C(=O)CSc2n[nH]c(N)n2)c(C)n1-c1cc(F)ccc1F | 1 | . | i | -7.1* | 52%* | i
O=c1[nH]c(N2CCN(c3ccccc3)CC2)nc2c1CCCC2 | 2 | -1.6 | i | i | . | .
COc1ccc(C/C(O)=C(\C#N)c2nc3ccccc3s2)cc1 | -2 | -1.1 | i | -5* | 55%* | i
CCOc1cc(/C=C2/C(=O)ON=C2C)ccc1O | . | . | i | i | . | .
Cc1ccc(-n2nc3c(=O)n(CC(=O)NCCCc4ccccc4)nc(C)c3c2C)cc1 | . | . | i | i | . | .
CCCCCn1c(=O)[nH]c2cc(C(=O)NCCN3CCC(C)CC3)ccc2c1=O | . | . | i | -6.1* | i | i
COc1ccc(-c2cn(Cc3ccc(C(N)=O)cc3)c(CCN)n2)cc1 | . | . | i | -8.1* | i | i
CSc1nc(N2CCOCC2)c2c3c(sc2n1)CCCC3 | -8 | -0.033 | i | i | . | .
C/C(CC(=O)NCCc1ccccc1)=N\NC(=O)COc1ccc(Br)cc1 | . | . | i | i | . | .
CCN(CC(=O)Nc1ccc(NC(C)=O)cc1)C(=O)CN1C(=O)NC2(CCCC2)C1=O | . | . | i | i | . | .
CCCCC[C@H](O)/C=C/[C@@H]1[C@@H](C/C=C\CCCC(=O)O)[C@@H](O)C[C@H]1O | -9 | -0.83 | i | -5.9* | 33%* | i
CCOC(=O)C(=O)Nc1ncc(Cl)s1 | . | -1.4 | i | i | . | .
Cc1ccc2[nH]c3c(=O)n(CC(=O)NCc4ccco4)ncc3c2c1 | . | . | i | i | . | .
COc1ccc(OC)c(NC(=O)CCCSc2ccccc2)c1 | . | . | i | i | . | .
CCN(CC)S(=O)(=O)c1cc(C(=O)OCC(=O)Nc2cccc(C)c2C)ccc1F | 0 | -1.7 | i | i | . | .
O=c1[nH]c(C(F)(F)F)nc2ccccc12 | 11 | 0.41 | i | -5.1* | i | i
CC(=O)OC(C(=O)NC1CCCCC1)c1ccc(Cl)c(Cl)c1 (stereo unspecified) | -2 | -0.64 | i | -11* | i | i
CCCCCc1nc2sc3c(c2c(=O)n1NC(=O)c1ccc([N+](=O)[O-])cc1)CC(C)(C)OC3 | . | -0.037 | i | -12* | 28%* | i
COc1ccc(CCC(=O)Nc2ccc(Cl)c(S(=O)(=O)N3CCCC3)c2)cc1 | 8 | -1.8 | i | i | . | .
O=c1[nH]c2ccc(S(=O)(=O)Nc3ccccc3O)cc2[nH]1 | . | . | i | i | . | .
